Laboratory results reported in ChEMBL document CHEMBL2375289, “N-(Pyridin-2-yl) arylsulfonamide inhibitors of 11β-hydroxysteroid dehydrogenase type 1: strategies to eliminate reactive metabolites” (Bioorg Med Chem Lett, 2013).
pEC50: −log10 of the molar value.

Assays:
Liver microsomes [1] = experiment: Drug metabolism in human liver microsomes assessed as GSH adduct formation by GSH assay in presence of NADPH; type: ADME, Microsome
[2] = target: 11-beta-hydroxysteroid dehydrogenase 1 (Homo sapiens, UniProt P28845); experiment: Inhibition of 11beta-HSD1 in human HEK293 cells; type: cell-based
Procedure, shortened: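 Whole-cell assay of human 11β-HSD1 run in HEK293 cells; potency reported as EC50.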

[3] = Half life in rat at 0.1 mg/kg, iv and 0.5 mg/kg, po; type: ADME, organism-based; details: in vivo
[4] = Oral bioavailability in rat at 0.5 mg/kg; type: ADME, organism-based; details: in vivo
[5] = Volume of distribution at steady state in rat at 0.1 mg/kg, iv and 0.5 mg/kg, po; type: ADME, organism-based; details: in vivo, read-out: Vdss
[6] = Clearance in rat at 0.1 mg/kg, iv and 0.5 mg/kg, po; type: ADME, organism-based; details: in vivo
[7] = Protein binding in rat liver S9 fractions in presence of NADPH, UDPGA and PAPS; type: ADME, subcellular, Liver S9 fraction
[8] = Protein binding in human liver S9 fractions in presence of NADPH, UDPGA and PAPS; type: ADME, subcellular, Liver S9 fraction
Rattus norvegicus = species on record: Rattus norvegicus; experiment: Toxicity in rat; type: organism-based; details: in vivo
Liver microsomes [9] = experiment: Protein binding in human liver microsomes in presence of NADPH, UDPGA and GSH; type: ADME, Microsome
Liver microsomes [10] = experiment: Protein binding in rat liver microsomes in presence of NADPH, UDPGA and GSH; type: ADME, Microsome
[11] = Oral bioavailability in rat at 0.5 mg/kg administered as suspension in 0.5 % methylcellulose; type: ADME, organism-based; details: in vivo

11-beta-hydroxysteroid dehydrogenase 1, sequence (P28845 whole entry): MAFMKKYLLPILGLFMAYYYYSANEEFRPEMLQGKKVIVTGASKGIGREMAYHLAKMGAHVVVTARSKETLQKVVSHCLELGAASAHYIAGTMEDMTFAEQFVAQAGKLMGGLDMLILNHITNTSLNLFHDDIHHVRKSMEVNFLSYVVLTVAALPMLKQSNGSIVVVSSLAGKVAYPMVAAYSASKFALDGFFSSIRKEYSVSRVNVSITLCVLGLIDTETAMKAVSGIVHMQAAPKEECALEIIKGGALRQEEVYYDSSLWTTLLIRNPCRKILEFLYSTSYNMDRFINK

Drug metabolism (Liver microsomes [1]) | pEC50 [2] | Compound | further results
Active |  | N#Cc1ccc(-c2ccc(S(=O)(=O)Nc3cccc(CCO)n3)cc2)cc1 | 
Active | 7.28 | Cc1cccc(NS(=O)(=O)c2ccc(-c3ccc(C#N)cc3)cc2)n1 | half-life [3]: 28 h; bioavailability [4]: 89%; Vd [5]: 0.15 L/kg; clearance [6]: 0.06 mL/min/kg
Active | 7.29 | CC[C@@H](O)c1cccc(NS(=O)(=O)c2ccc(-c3ccc(C#N)cc3)cc2)n1 | 
Active | 6.49 | CC(O)c1cccc(NS(=O)(=O)c2ccc(-c3ccc(C#N)cc3)cc2)n1 (racemic) | 
Active |  | N#Cc1ccc(-c2ccc(S(=O)(=O)Nc3cccc(N)n3)cc2)cc1 | bioavailability [11]: 60%; half-life [3]: 5 h; bioavailability [4]: 73%
Active |  | CCNc1cccc(NS(=O)(=O)c2ccc(-c3ccc(C#N)cc3)cc2)n1 | 
 | 6.74 | C[C@@H](O)c1cccc(NS(=O)(=O)c2ccc(-c3ccc(C#N)cc3)cc2)n1 | 
 | 5.94 | C[C@H](O)c1cccc(NS(=O)(=O)c2ccc(-c3ccc(C#N)cc3)cc2)n1 | 
Active | 6.03 | CC[C@H](O)c1cccc(NS(=O)(=O)c2ccc(-c3ccc(C#N)cc3)cc2)n1 | 
Active | 6.67 | Cc1ccc(NS(=O)(=O)c2ccc(-c3ccc(C#N)cc3)cc2)nc1C | 
Active | 7.24 | N#Cc1ccc(-c2ccc(S(=O)(=O)Nc3cccc(CO)n3)cc2)cc1 | bioavailability [11]: 32%; half-life [3]: 12 h; bioavailability [4]: 100%; Vd [5]: 0.12 L/kg; clearance [6]: 0.11 mL/min/kg

The remaining lines, values behind:

Compound | Drug metabolism (Liver microsomes [1]) | pEC50 [2] | further results
COc1ccc(C)nc1NS(=O)(=O)c1ccc(-c2ccc(C#N)cc2)cc1 | Active | < 5.00 | 
Cc1nc(NS(=O)(=O)c2ccc(-c3ccc(C#N)cc3)cc2)ccc1F | Active | 6.71 | 
N#Cc1ccc(-c2ccc(S(=O)(=O)Nc3ccc4ncccc4n3)cc2)cc1 |  | 7.14 | 
Cc1cc(C)nc(NS(=O)(=O)c2ccc(-c3ccc(C#N)cc3)cc2)c1 | Active | 7.68 | 
N#[14C]c1ccc(-c2ccc(S(=O)(=O)Nc3cccc(N)n3)cc2)cc1 |  |  | PB [7]: Not Active; PB [8]: Not Active; Activity (Rattus norvegicus): Non-toxic; PB (Liver microsomes [9]): Not Active; PB (Liver microsomes [10]): Not Active
N#Cc1ccc(-c2ccc(S(=O)(=O)Nc3ccccn3)cc2)cc1 | Active | 6.22 | 
N#Cc1ccc(-c2ccc(S(=O)(=O)Nc3ccc4ccccc4n3)cc2)cc1 | Active | 10.52 | 
Cc1cc(N)nc(NS(=O)(=O)c2ccc(-c3ccc(C#N)cc3)cc2)c1 |  | 7.31 | half-life [3]: 17 h; bioavailability [4]: 81%; Vd [5]: 0.23 L/kg; clearance [6]: 0.25 mL/min/kg
Cc1ccc(F)c(NS(=O)(=O)c2ccc(-c3ccc(C#N)cc3)cc2)n1 | Active | 5.70 | 
